Shown are actives, neighbours in structure and some others; about 2.9% of the full set was active somewhere.
MEKK2mut PB1 HTS: signal of MEK5 binding to mutant human MEKK2 PB1 domain. bead flow cytometry, Alexa488-MEK5 binding to MEKK2 mutant. percent response, % at 10 µM. 290,000 tested, 0.35% active. AID 1530; in the data active = percent response above about 24%, passing the limit was not always enough
MEKK3 PB1 HTS: MEKK3-MEK5 PB1 interaction, increase or decrease | Q99759 | bead-based flow cytometry, Alexa488-MEK5 binding to MEKK3; actives lie on both sides; 0 = blocked by unlabeled MEK5, 100 = vehicle | binding response (% of control), % at 10 µM | 290,000 tested, 1.4% active;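 active = binding response more than 3 SD above or below the average of its plate-row segment, actives on both sides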;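 also: Alexa488 bead fluorescence after subtracting the streptavidin-only scavenger bead signal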
MEKK2wt PB1 HTS: raises or lowers MEK5 binding to wildtype human MEKK2 PB1 domain; Q9Y2U5; bead flow cytometry, Alexa488-MEK5 binding to MEKK2 WT; actives lie on both sides; binding response (% of control), % at 10 µM; AID 1531; 290,000 tested, 1.1% active; in the data active = binding response below about 67% or above about 130%
Apaf-1 inh: blocks human Apaf-1 apoptosome activity. O14727. reconstituted apoptosome caspase-3 activity, DEVD-Rh110 fluorescence. inhibition, % at 20 µM. 330,000 tested, 0.71% active; active = inhibition of at least 40% at 20 µM;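 also: plate controls were DMSO wells for no effect and DEVD-CHO caspase inhibitor wells for full effect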
Target sequence (O14727 whole entry, looked up): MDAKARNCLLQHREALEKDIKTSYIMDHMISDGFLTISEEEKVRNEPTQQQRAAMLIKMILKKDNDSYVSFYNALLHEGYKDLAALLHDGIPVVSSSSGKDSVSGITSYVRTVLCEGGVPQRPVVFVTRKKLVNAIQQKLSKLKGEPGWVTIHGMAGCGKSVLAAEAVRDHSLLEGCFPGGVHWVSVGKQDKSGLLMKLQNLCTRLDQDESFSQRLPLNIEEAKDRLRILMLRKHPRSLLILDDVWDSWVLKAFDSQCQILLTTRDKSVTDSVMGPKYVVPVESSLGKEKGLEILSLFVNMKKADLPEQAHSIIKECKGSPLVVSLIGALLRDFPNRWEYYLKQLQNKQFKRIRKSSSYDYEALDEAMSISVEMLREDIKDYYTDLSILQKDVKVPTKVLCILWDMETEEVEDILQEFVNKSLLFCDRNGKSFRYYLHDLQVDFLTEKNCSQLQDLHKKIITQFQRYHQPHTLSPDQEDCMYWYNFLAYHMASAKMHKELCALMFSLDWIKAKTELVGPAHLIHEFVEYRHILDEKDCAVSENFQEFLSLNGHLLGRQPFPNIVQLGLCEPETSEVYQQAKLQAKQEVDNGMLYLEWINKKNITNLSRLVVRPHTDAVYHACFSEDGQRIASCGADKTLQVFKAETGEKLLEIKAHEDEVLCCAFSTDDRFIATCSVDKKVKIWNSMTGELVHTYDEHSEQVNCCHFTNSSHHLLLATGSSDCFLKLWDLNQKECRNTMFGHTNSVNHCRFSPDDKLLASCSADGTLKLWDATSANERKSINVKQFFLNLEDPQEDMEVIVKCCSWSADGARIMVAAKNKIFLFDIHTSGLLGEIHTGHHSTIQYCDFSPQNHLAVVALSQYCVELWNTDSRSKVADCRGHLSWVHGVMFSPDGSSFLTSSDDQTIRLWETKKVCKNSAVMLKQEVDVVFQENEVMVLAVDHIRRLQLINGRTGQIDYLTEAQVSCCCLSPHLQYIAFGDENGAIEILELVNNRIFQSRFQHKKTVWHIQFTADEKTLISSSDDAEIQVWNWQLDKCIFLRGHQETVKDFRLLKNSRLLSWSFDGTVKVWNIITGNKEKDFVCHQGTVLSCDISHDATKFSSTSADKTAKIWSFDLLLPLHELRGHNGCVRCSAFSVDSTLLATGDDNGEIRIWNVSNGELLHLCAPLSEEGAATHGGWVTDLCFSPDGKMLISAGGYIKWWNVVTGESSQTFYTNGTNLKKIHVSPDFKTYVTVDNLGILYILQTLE
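Assay system – apoptosome proteins · Medium – Hepes buffer, pH 7.5 · Also added – cytochrome c with DEVD-Rh110 · Timing – 30 min compound preincubation, 50 min activation, room temperature · Detection – Rh110 fluorescence, excitation 480 nm, emission 540 nm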
UBC13 polyUb: human UBC13 polyubiquitination inhibition; P61088; UBC13 polyubiquitin chain formation, TR-FRET; inhibition, % at 20 µM; 330,000 tested, 0.47% active; AID 485273; in the data active = inhibition above about 45%, passing the limit was not always enough
MEKK2wt confirm: raises or lowers MEK5 binding to wildtype human MEKK2, retest; shares compounds with MEKK3 PB1 HTS; 5,900 tested, 2.4% active; binding response (% of control), % at 10 µM; bead flow cytometry, Alexa488-MEK5 binding to MEKK2 WT; actives lie on both sides; in the data active = binding response below about 16% or above about 210%; inactive = in between
MEKK2mut-MEK5: signal of MEK5 binding to mutant human MEKK2, retest; 5,900 tested, 2% active; shares compounds with MEKK3 PB1 HTS; percent response, % at 10 µM; AID 1893; bead flow cytometry, Alexa488-MEK5 binding to MEKK2 mutant; in the data active = percent response mostly above about 71%, no sharp cut-off; inactive = mostly below about 38%;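 also: higher means compound restores mutant binding toward wildtype level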
MEKK3 confirm: MEKK3-MEK5 PB1 inhibition, single concentration confirmation | 5,900 tested, 1.8% active | binding response (% of control), % at 10 µM | bead flow cytometry, Alexa488-MEK5 binding to MEKK3; stronger effect = lower value | shares compounds with MEKK3 PB1 HTS | AID 1894;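 active = binding response below 72% of control, or above a set upper limit, though filed actives all read lower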;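 also: 100% = DMSO only wells and 0% = binding blocked by excess unlabeled MEK5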
* marks the source's active call; other numbers are inactive results; nt = no result given; ! = not confirmed by another sample; [ ] = remark or other dose.

SMILES	MEKK2mut PB1 HTS	MEKK3 PB1 HTS	MEKK2wt PB1 HTS	Apaf-1 inh	UBC13 polyUb	MEKK2wt confirm	MEKK2mut-MEK5	MEKK3 confirm
Cc1ccc(S(=O)(=O)N2CCN(CC(=O)N/N=C\c3ccncc3)CC2)cc1	1.0	103.0	103.0	-6.5	3.3	nt	nt	nt
O=C(CN1C(=O)c2cccc([N+](=O)[O-])c2C1=O)N1CCN(c2ccc(F)cc2)CC1	-17.0	47.0*[inhibitor]	53.0	-5.9	-9.8	102.0	5.0	106.0
COc1ccc(-c2noc(CCC(=O)Nc3ccc(C)c(C)c3)n2)cc1	-22.0	0.0*[inhibitor]	-7.0*[inhibitor]	-4.3	13.2	106.0	1.0	100.0
O=C(CC1C(=O)NCCN1CC1CCCCC1)NCc1ccc(Cl)cc1 (centres undefined)	26.0	117.0	147.0*	19.4	9.6	118.0	12.0	106.0
CN1C/C(=C/c2cccnc2)C(=O)/C(=C/c2cccnc2)C1	-1.0	59.0*[inhibitor]	100.0	nt	nt	99.0	-4.0	103.0
N#Cc1c2c(c(Nc3ccccc3)n3c1nc1ccccc13)CCC2	4.0	103.0	98.0	27.7	-1.6	nt	nt	nt
COC(=O)c1[nH]c2cc(OC)ccc2c1N	-43.0	18.0*[inhibitor]	30.0*[inhibitor]	8.6	-5.5	109.0	7.0	102.0
CCOC(=O)C(C)Sc1nc(=O)n2cc(C)ccc2n1 (centres undefined)	-15.0	45.0*[inhibitor]	54.0	-10.1	-4.9	117.0	7.0	103.0
COc1ccc(OC)c(Nc2nc(NCc3ccco3)c3ccccc3n2)c1	24.0*	117.0	206.0*	7.8	21.1	175.0	61.0	109.0
CCN1CCN(c2nc3ccccc3nc2NS(=O)(=O)c2ccc(NC(C)=O)cc2)CC1	3.0	96.0	100.0	3.5	-2.0	nt	nt	nt
O=C(NC(c1ccccc1)c1ccccc1)c1ccc(=O)[nH]n1	-13.0	90.0	86.0	-2.5	3.7	nt	nt	nt
O=C1NCN(c2ccccc2)C12CCN(CCCC(c1ccc(F)cc1)c1ccc(F)cc1)CC2	25.0*	113.0	207.0*	54.7*	39.8	165.0	50.0	106.0
COc1ccc(NC(=O)Nc2nnc(-c3ccccc3SCc3ccccc3)s2)cc1	6.0	122.0*	106.0	17.6	-9.4	90.0	1.0	99.0
O=C1CCC([N+](=O)[O-])C(c2cc3c(cc2Br)OCO3)N1 (centres undefined)	2.0	156.0*	108.0	-7.0	-3.2	124.0	8.0	113.0
O=[N+]([O-])c1ccc(N/N=C/c2sc(N3CCOCC3)nc2-c2ccccc2)c(S(=O)(=O)Nc2ccc(Cl)cc2)c1	-32.0	11.0*[inhibitor]	nt	nt	nt	79.0	-9.0	82.0
O=C1S/C(=C\c2ccc(O)c([N+](=O)[O-])c2)C(=O)N1c1ccccc1Cl	-8.0	74.0*[inhibitor]	81.0	13.6	-79.1	102.0	1.0	103.0
Cc1oc(-c2cccc(Cl)c2)nc1CN1CCC(C(=O)NCCCN2CCCC2=O)CC1	3.0	102.0	103.0	-4.8	2.7	nt	nt	nt
COCc1cc(CN2CCCC2)c(O)c2ncccc12	1.0	102.0	103.0	-10.4	-14.7	nt	nt	nt
Cc1cccc(OCC(=O)Nc2c3c(nn2C(C)(C)C)CS(=O)(=O)C3)c1	11.0	106.0	113.0	-3.3	2.7	nt	nt	nt
O=C(CCCCCN1C(=O)c2ccccc2C1=O)Nc1ccc(F)cc1	1.0	131.0*	110.0	3.1	36.5	96.0	-2.0	98.0
COC(=O)Cn1c(N2CCCC2)nc2c1c(=O)n(C)c(=O)n2C	30.0*	112.0	115.0	-5.7	-3.8	101.0	-3.0	101.0
Cc1ccc(-c2ccc(SCC(=O)N3CCN(c4ccccc4)CC3)nn2)cc1	1.0	138.0*	105.0	-5.3	6.9	105.0	-3.0	102.0
CCCCCCNC1=NCCS1	nt	nt	nt	-6.2	3.7	nt	nt	nt
O=C(NCCCN1CCCC1)c1ccc(CS(=O)(=O)c2ccc(Br)cc2)o1	nt	nt	nt	8.5	6.7	nt	nt	nt
Cc1nc(Nc2cccc(C(C)O)c2)c2nnn(Cc3ccccc3F)c2n1 (centres undefined)	-2.0	102.0	95.0	6.7	3.3	nt	nt	nt
SMILES	MEKK2mut PB1 HTS	MEKK3 PB1 HTS	MEKK2wt PB1 HTS	Apaf-1 inh	UBC13 polyUb	MEKK2wt confirm	MEKK2mut-MEK5	MEKK3 confirm
CCC(C)c1ccc(OCC(=O)NNC(=O)C2CCCCC2)cc1 (centres undefined)	0.0	98.0	100.0	-6.7	-8.7	nt	nt	nt
COC(=O)c1ccc(N2NC(=O)/C(=C/c3ccc(OC)c(OC)c3)C2=O)cc1	5.0	102.0	101.0	2.2	-9.4	nt	nt	nt
N=c1n(CC(=O)c2ccc([N+](=O)[O-])cc2)c2ccccc2n1Cc1ccc(Cl)cc1	50.0	108.0	138.0*	-1.6	25.6	154.0	58.0	108.0
Cc1ccc(C(C)C)c(OCCCNCc2cccnc2)c1	3.0	100.0	109.0	3.5	17.7	nt	nt	nt
CC(C)(C)C(=O)Nc1ccc2oc(-c3cc(F)c(F)cc3Cl)nc2c1	-19.0	1.0*[inhibitor]	1.0*[inhibitor]	13.2	12.5	103.0	-2.0	100.0
Cc1ccc(COC(=O)CN2C(=O)NC3(CCCCC3C)C2=O)cc1 (centres undefined)	nt	nt	nt	4.1	-2.4	nt	nt	nt
COc1ccc(NC(=O)c2[nH]c(C)c(C(C)=O)c2C)cc1S(=O)(=O)N1CCOCC1	0.0	129.0*	105.0	2.6	1.3	102.0	-3.0	103.0
Cn1nc(-c2ccc(C(=O)Nc3cccc(Cl)c3)cc2)c2ccccc2c1=O	-26.0	34.0*[inhibitor]	1.0*[inhibitor]	22.0	1.9	87.0	-1.0	92.0
O=S(=O)(c1ccc(Br)cc1)c1nc(-c2ccco2)oc1NCC1CCCO1 (centres undefined)	-35.0	101.0	84.0	-1.0	-0.4	nt	nt	nt
Cc1sc2c(c1C)C(O)=C(C(=O)Nc1ccccc1)S(=O)(=O)N2C	-27.0	68.0	74.0	2.9	-4.1	nt	nt	nt
CCN1CCN(Cc2ccc(NC(=O)c3ccc(C)c(NC(=O)c4ccnnc4)c3)cc2C(F)(F)F)CC1	-6.0	81.0*[inhibitor]	99.0	-1.9	0.0	112.0	5.0	103.0
COc1ccc(/C=N/NC(=O)c2[nH]c3ccc(Br)cc3c2-c2ccccc2)c(C(=O)O)c1OC	-5.0	97.0	91.0	-10.6	6.7	nt	nt	nt
CC(=O)Nc1ccccc1C(=O)C(=O)Nc1cccc(C(=O)NCc2ccc(C)cc2)c1	1.0	134.0*	108.0	-4.6	9.7	96.0	-2.0	100.0
Cc1csc2sc(-c3ccnc(SCC(=O)NCc4ccccc4)n3)c(C)c12	27.0	130.0*	112.0	6.2	-10.8	103.0	-2.0	102.0
O=C(CCc1nc2ccccc2[nH]c1=O)N/N=C/c1ccccc1	-3.0	103.0	98.0	-1.4	-7.2	nt	nt	nt
Cc1cccc2cc(-c3nc4ccc(C(=O)O)cc4[nH]3)c(=O)oc12	6.0	108.0	112.0	7.0	-5.0	nt	nt	nt
